ChEMBL document CHEMBL4433212, “First-of-its-kind STARD3 Inhibitor: In Silico Identification and Biological Evaluation as Anticancer Agent” (ACS Med Chem Lett, 2019)
Blank lines part the entries; values can stand above or below the molecule they belong to. The source made the active and inactive calls. The rule behind the calls is not given here.

Tests used:
[1] = target: T1, StAR-related lipid transfer protein 3 (Homo sapiens, UniProt Q14849); assay: Inhibition of recombinant human His-tagged StAR-related lipid transfer protein 3 START domain expressed in Escherichia coli BL21(DE3) cells assessed as reduction of protein interaction with cholesterol using 3-hexanoyl-NBD Cholesterol as substrate incubated for 5 mins by competition binding fluorescent assay
T1 sequence (Q14849 whole entry): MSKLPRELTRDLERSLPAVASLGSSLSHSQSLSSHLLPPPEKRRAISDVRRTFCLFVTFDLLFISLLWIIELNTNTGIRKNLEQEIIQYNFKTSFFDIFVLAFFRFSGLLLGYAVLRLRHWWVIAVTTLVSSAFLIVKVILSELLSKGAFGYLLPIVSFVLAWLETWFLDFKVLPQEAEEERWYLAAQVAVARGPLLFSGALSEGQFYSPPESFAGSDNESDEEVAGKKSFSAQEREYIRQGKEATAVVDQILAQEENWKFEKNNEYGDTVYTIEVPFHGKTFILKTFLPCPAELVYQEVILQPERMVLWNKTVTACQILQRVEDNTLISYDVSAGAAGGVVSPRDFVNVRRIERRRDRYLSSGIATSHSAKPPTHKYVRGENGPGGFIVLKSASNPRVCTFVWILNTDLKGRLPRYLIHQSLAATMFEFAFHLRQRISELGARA
Outline: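 Competition binding fluorescent assay of cholesterol binding to STARD3, adapted from Tsujishita and Hurley; STARD3 used at 5 μM, selected from a binding titration curve as giving 55.9% completely bound state; IC50 determined.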

MCF7 [2] = assay: Antiproliferative activity against human MCF7 cells after 96 hrs by Cell Titer-Glo based luminescence assay; type: functional; details: MCF7, 96 h
MDA-MB-231 [3] = assay: Antiproliferative activity against human MDA-MB-231 after 96 hrs by Cell Titer-Glo based luminescence assay; type: functional; details: MDA-MB-231, 96 h
HCT-116 [4] = assay: Antiproliferative activity against human HCT116 cells after 96 hrs by Cell Titer-Glo based luminescence assay; type: functional; details: HCT-116, 96 h
MCF7 [5] = assay: Anticlonogenic activity against human MCF7 cells assessed as reduction in cell proliferation after 10 days with replacement of medium for every 3 days by crystal violet staining based visual analysis; type: functional
Outline: (§1)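 MCF7, MDA-MB-231 and HCT-116 cells treated with a range of inhibitor concentrations, grown until colonies became visible; colony forming efficiency scored by visual inspection.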

MDA-MB-231 [6] = assay: Anticlonogenic activity against human MDA-MB-231 cells assessed as reduction in cell proliferation after 10 days with replacement of medium for every 3 days by crystal violet staining based visual analysis; type: functional; outline: as §1
HCT-116 [7] = assay: Anticlonogenic activity against human HCT116 cells assessed as reduction in cell proliferation after 10 days with replacement of medium for every 3 days by crystal violet staining based visual analysis; type: functional; outline: as §1
[8] = target: T2, StAR-related lipid transfer protein 3 (Mus musculus) (UniProt Q61542); assay: Induction of STARD3 degradation in cycloheximide treated mouse NIH/3T3 cells at 100 uM incubated for 24 hrs followed by addition of cycloheximide and measured after 12 hrs by Western blot analysis
T2 sequence (whole entry): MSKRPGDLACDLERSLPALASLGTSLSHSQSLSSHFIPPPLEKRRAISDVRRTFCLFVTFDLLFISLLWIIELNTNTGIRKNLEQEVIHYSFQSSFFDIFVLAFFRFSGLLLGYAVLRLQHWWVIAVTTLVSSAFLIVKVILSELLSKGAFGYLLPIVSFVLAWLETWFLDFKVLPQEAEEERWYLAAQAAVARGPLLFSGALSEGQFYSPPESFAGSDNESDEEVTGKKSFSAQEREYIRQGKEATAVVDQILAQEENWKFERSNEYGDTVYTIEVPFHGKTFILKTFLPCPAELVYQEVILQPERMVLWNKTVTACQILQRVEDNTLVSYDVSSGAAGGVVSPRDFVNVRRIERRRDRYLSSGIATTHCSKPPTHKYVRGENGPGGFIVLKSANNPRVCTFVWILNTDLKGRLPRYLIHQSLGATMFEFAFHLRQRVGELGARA
Outline: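 NIH3T3 fibroblasts pretreated with 100 μM inhibitor for 24 h, then given cycloheximide 10 μg/mL and harvested at timed points (hours); STARD3 protein followed by Western blot to track degradation kinetics.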

NIH3T3 = assay: Effect on STARD3 mRNA level in mouse NIH/3T3 cells at 0 to 100 uM incubated for 48 hrs by RT-PCR method; type: ADME, cell-based; details: nih3t3, 48 h
Outline: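 NIH3T3 fibroblasts exposed to two inhibitor concentrations for 48 h; STARD3 mRNA level then measured.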

[9] = target: T3, StAR-related lipid transfer protein 3 (Homo sapiens) (UniProt Q14849); assay: Inhibition of STARD3 in human MDA-MB-231 cells assessed as increase in FAK protein level at 100 uM incubated for 24 hrs by Western blot analysis; type: cell-based
T3 sequence (whole entry): T1 sequence (Q14849 whole entry)
Outline: (§2)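 MDA-MB-231 cells treated with 100 μM inhibitor for 24 and 48 h; total FAK and pTyr397-FAK levels assessed by Western blot against untreated cells.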

[10] = target: T3, StAR-related lipid transfer protein 3 (Homo sapiens); assay: Inhibition of STARD3 in human MDA-MB-231 cells assessed as increase in FAK protein level at 100 uM incubated for 48 hrs by Western blot analysis; type: cell-based; outline: as §2
[11] = target: T3, StAR-related lipid transfer protein 3 (Homo sapiens); assay: Inhibition of STARD3 in human MDA-MB-231 cells assessed as increase in phosphorylated FAK protein level at Tyr397 residue at 100 uM incubated for 24 hrs by Western blot analysis; type: cell-based; outline: as §2
[12] = target: T3, StAR-related lipid transfer protein 3 (Homo sapiens); assay: Inhibition of STARD3 in human MDA-MB-231 cells assessed as increase in phosphorylated FAK protein level at Tyr397 residue at 100 uM incubated for 48 hrs by Western blot analysis; type: cell-based; outline: as §2

IC50 [1]: 35 µM | IC50 (MCF7 [2]): 106 µM | IC50 (MDA-MB-231 [3]): 49.7 µM | IC50 (HCT-116 [4]): 70.7 µM | Activity [8]: Active | inhibition [9]: Active | inhibition [10]: Active | inhibition [11]: Active | inhibition [12]: Active
SMILES: O=c1nc(/C=C/c2ccc(O)c([N+](=O)[O-])c2)[nH]c2c1CCN(Cc1ccccc1)C2
Activity (MCF7 [5]): Dose-dependent effect | Activity (MDA-MB-231 [6]): Dose-dependent effect | Activity (HCT-116 [7]): Dose-dependent effect | Activity (NIH3T3): Non-Toxic

IC50 [1]: > 100 µM
SMILES: O=C(/C=C/c1ccccc1F)Nc1ccc(N2CCNC(=O)C2)c(Cl)c1

IC50 [1]: > 100 µM
SMILES: O=C1CN(c2ccc(NC(=O)c3csc(-c4cccc(Cl)c4)n3)cn2)CCN1

IC50 [1]: > 100 µM
SMILES: O=C(COC(=O)c1ccc(-c2ccc(O)cc2)cc1)NCc1ccc(F)cc1
